Legend:
Rattus norvegicus [1] = experiment: Antipsychotic activity was assessed by ability to antagonize the stereotypy induced in rats by d-amphetamine (5 mg / kg, ip) after 1 h; Range is 3.2-5.6; type: functional
Method in brief: (§1)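 Rats were housed singly in covered plastic compartments and briefly acclimated. Groups of five received compound ip at doses spaced 0.5 log unit (e.g., 1, 3.2, 10, 32 mg/kg). d-Amphetamine sulfate 5 mg/kg ip was given 1, 5 or 24 h later. One hour after each challenge, at peak amphetamine effect, each rat's most characteristic behavior was rated on a six-point scale.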

Rattus norvegicus [2] = experiment: Antipsychotic activity was assessed by ability to antagonize the stereotypy induced in rats by d-amphetamine (5 mg / kg, ip) after 5 h; type: functional; method in brief: as §1
Rattus norvegicus [3] = experiment: Antipsychotic activity was assessed by ability to antagonize the stereotypy induced in rats by d-amphetamine (5 mg/kg, ip) after 1 h; type: functional; method in brief: as §1
Rattus norvegicus [4] = experiment: Antipsychotic activity was assessed by ability to antagonize the stereotypy induced in rats by d-amphetamine (5 mg/kg, ip) after 5 h; type: functional; method in brief: as §1
Rattus norvegicus [5] = experiment: Antipsychotic activity was assessed by ability to antagonize the stereotypy induced in rats by d-amphetamine (5 mg / kg, ip) after 1 h; type: functional; method in brief: as §1
Rattus norvegicus [6] = experiment: Antipsychotic activity was assessed by ability to antagonize the stereotypy induced in rats by d-amphetamine (5 mg / kg, ip) after 24 h; Range is 1.0-3.2; type: functional; method in brief: as §1
Rattus norvegicus [7] = experiment: Antipsychotic activity was assessed by ability to antagonize the stereotypy induced in rats by d-amphetamine (5 mg / kg, ip) after 1 h; Range is 0.1-0.32; type: functional; method in brief: as §1
Rattus norvegicus [8] = experiment: Antipsychotic activity was assessed by ability to antagonize the stereotypy induced in rats by d-amphetamine (5 mg / kg, ip) after 5 h; Range is 0.1-0.32; type: functional; method in brief: as §1
Rattus norvegicus [9] = experiment: Antipsychotic activity was assessed by ability to antagonize the stereotypy induced in rats by d-amphetamine (5 mg / kg, ip) after 24 h; Range is 3.2-10; type: functional; method in brief: as §1
Rattus norvegicus [10] = experiment: Antipsychotic activity was assessed by ability to antagonize the stereotypy induced in rats by d-amphetamine (5 mg / kg, ip) after 1 h; Range is 1.0-3.2; type: functional; method in brief: as §1
Rattus norvegicus [11] = experiment: Antipsychotic activity was assessed by ability to antagonize the stereotypy induced in rats by d-amphetamine (5 mg / kg, ip) after 5 h; Range is 1.0-3.2; type: functional; method in brief: as §1
Rattus norvegicus [12] = experiment: Antipsychotic activity was assessed by ability to antagonize the stereotypy induced in rats by d-amphetamine (5 mg / kg, ip) after 1 h; Range is 3.2-10
Rattus norvegicus [13] = experiment: Antipsychotic activity was assessed by ability to antagonize the stereotypy induced in rats by d-amphetamine (5 mg / kg, ip) after 24 h; type: functional; method in brief: as §1
Rattus norvegicus [14] = experiment: Antipsychotic activity was assessed by ability to antagonize the stereotypy induced in rats by d-amphetamine (5 mg / kg, ip) after 5 h; Range is 10-32; type: functional; method in brief: as §1
Rattus norvegicus [15] = experiment: Antipsychotic activity was assessed by ability to antagonize the stereotypy induced in rats by d-amphetamine (5 mg/kg, ip) after 24 h; type: functional; method in brief: as §1
Rattus norvegicus [16] = experiment: Antipsychotic activity was assessed by ability to antagonize the stereotypy induced in rats by d-amphetamine (5 mg/kg, ip) after 1 h; Range is 10-32; type: functional; method in brief: as §1
Rattus norvegicus [17] = experiment: Antipsychotic activity was assessed by ability to antagonize the stereotypy induced in rats by d-amphetamine (5 mg/kg, ip) after 5 h; Range is 3.2-10; type: functional; method in brief: as §1
Rattus norvegicus [18] = experiment: Antipsychotic activity was assessed by ability to antagonize the stereotypy induced in rats by d-amphetamine (5 mg/kg, ip) after 1 h; Range is 3.2-10; type: functional; method in brief: as §1

CN1Cc2c(n(-c3ccc(F)cc3)c3ccc(F)cc23)C1.Cl
ED50 (Rattus norvegicus [1]): 3.2 mg/kg | ED50 (Rattus norvegicus [2]): > 10 mg/kg

CCOC(=O)N1Cc2c(n(-c3ccc(F)cc3)c3ccc(F)cc23)C1
ED50 (Rattus norvegicus [3]): > 32 mg/kg | ED50 (Rattus norvegicus [4]): > 32 mg/kg

CCCN1Cc2c(n(-c3ccc(F)cc3)c3ccc(F)cc23)C1.I
ED50 (Rattus norvegicus [5]): > 32 mg/kg | ED50 (Rattus norvegicus [2]): > 32 mg/kg

Cl.OC(CCCN1CCc2c(c3cc(F)ccc3n2-c2ccc(F)cc2)C1)c1ccc(F)cc1 (stereo unspecified)
ED50 (Rattus norvegicus [6]): 1 mg/kg | ED50 (Rattus norvegicus [7]): 0.1 mg/kg | ED50 (Rattus norvegicus [8]): 0.1 mg/kg

Cl.OC(CCCN1Cc2c(n(-c3ccc(F)cc3)c3ccc(F)cc23)C1)c1ccc(F)cc1 (stereo unspecified)
ED50 (Rattus norvegicus [9]): 3.2 mg/kg | ED50 (Rattus norvegicus [10]): 1 mg/kg | ED50 (Rattus norvegicus [11]): 1 mg/kg

CCOC(=O)N1Cc2[nH]c3ccc(F)cc3c2C1.Cl
ED50 (Rattus norvegicus [5]): > 32 mg/kg | ED50 (Rattus norvegicus [2]): > 32 mg/kg

CN(C)CCCN1c2ccccc2Sc2ccc(Cl)cc21 [CHLORPROMAZINE]
ED50 (Rattus norvegicus [12]): 3.2 mg/kg | ED50 (Rattus norvegicus [13]): 56 mg/kg | ED50 (Rattus norvegicus [2]): 17.8 mg/kg

Cl.OC(CCCCN1Cc2c(n(-c3ccc(F)cc3)c3ccc(F)cc23)C1)c1ccc(F)cc1 (stereo unspecified)
ED50 (Rattus norvegicus [14]): 10 mg/kg | ED50 (Rattus norvegicus [5]): > 32 mg/kg

Cl.O=C(CCCCN1Cc2c(n(-c3ccc(F)cc3)c3ccc(F)cc23)C1)c1ccc(F)cc1
ED50 (Rattus norvegicus [5]): 32 mg/kg | ED50 (Rattus norvegicus [2]): > 32 mg/kg

Cl.Fc1ccc(-n2c3c(c4cc(F)ccc42)CN(Cc2ccccc2)C3)cc1
ED50 (Rattus norvegicus [5]): > 32 mg/kg | ED50 (Rattus norvegicus [2]): > 32 mg/kg

Cl.Fc1ccc(-n2c3c(c4cc(F)ccc42)CNC3)cc1
ED50 (Rattus norvegicus [15]): 32 mg/kg | ED50 (Rattus norvegicus [3]): > 32 mg/kg | ED50 (Rattus norvegicus [4]): > 32 mg/kg

Cl.OC(CCCN1Cc2c(n(-c3ccc(F)cc3)c3ccc(F)cc23)C1)c1ccccc1 (stereo unspecified)
ED50 (Rattus norvegicus [16]): 10 mg/kg | ED50 (Rattus norvegicus [15]): > 32 mg/kg | ED50 (Rattus norvegicus [4]): > 10 mg/kg

Cl.Fc1ccc(-n2c3c(c4cc(F)ccc42)CN(CCc2ccccc2)C3)cc1
ED50 (Rattus norvegicus [5]): > 32 mg/kg | ED50 (Rattus norvegicus [2]): > 32 mg/kg

Cl.O=C(CCCN1Cc2c(n(-c3ccc(F)cc3)c3ccc(F)cc23)C1)c1ccccc1
ED50 (Rattus norvegicus [5]): > 32 mg/kg | ED50 (Rattus norvegicus [2]): > 32 mg/kg

Cl.O=C(CCCN1Cc2c(n(-c3ccc(F)cc3)c3ccc(F)cc23)C1)c1ccc(F)cc1
ED50 (Rattus norvegicus [17]): 3.2 mg/kg | ED50 (Rattus norvegicus [15]): > 10 mg/kg | ED50 (Rattus norvegicus [18]): 3.2 mg/kg

Reference: ChEMBL document CHEMBL1121633, “Neuroleptic 4-aryltetrahydropyrrolo[3,4-b]indoles” (1980)
